Reference: ChEMBL document CHEMBL1156068, “Synthesis, pharmacological and antiviral activity of 1,3-thiazepine derivatives” (Eur J Med Chem, 2009)
Active and inactive are the calls of the source. No cut-off for these calls is given here.

Key:
[1] = tested on: Human immunodeficiency virus 1; test: Antiviral activity against wild type HIV1 3B infected in human MT4 cells assessed as protection against virus induced cytopathogenicity after 4 days by MTT assay; type: functional, organism-based; settings: Human immunodeficiency virus 1, 3B, MT4, 96 h
How it was run: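 MT-4 cells (1×10^4/well) in RPMI with serial compound dilutions were infected with HIV-1 (100 CCID50; m.o.i. 0.01). After 4 days, viability was measured by MTT. EC50 is the concentration giving 50% protection from virus-induced cytopathogenicity. Compounds were prepared as 100 mM DMSO stocks diluted in medium.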

[2] = tested on: Yellow fever virus; test: Antiviral activity against Yellow fever virus infected in BHK-21 cells assessed as protection against virus induced cytopathogenicity after 3 to 4 days by MTT assay; type: functional, organism-based
How it was run: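 BHK cells were seeded at 5 × 10^4 per well and grown overnight to monolayers, then infected at m.o.i. 0.01 in serum-free medium. One hour later, MEM Earle's with 1% FCS (final) and serial compound dilutions were added. After 3–4 days at 37 °C, viability was read by MTT. EC50 is the concentration giving 50% protection from virus-induced cytopathogenicity.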

[3] = tested on: Bovine viral diarrhea virus 1; test: Antiviral activity against Bovine viral diarrhea virus infected in MDBK cells assessed as protection against virus induced cytopathogenicity after 3 to 4 days by MTT assay; type: functional, organism-based
How it was run: (§1)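 Monolayers were grown overnight at 37 °C, 5% CO2: MDBK at 3×10^4 cells/well, BHK at 5×10^4 cells/well. Cells infected at m.o.i. 0.01. After 1 h, serial compound dilutions added in MEM with 1% FCS. Viability read by MTT after 3–4 days at 37 °C. EC50 is the concentration giving 50% protection from cytopathogenicity.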

[4] = tested on: Coxsackievirus B2; test: Antiviral activity against Coxsackie virus B2 infected in african green monkey Vero76 cells after 3 days by plaque reduction assay; type: functional, organism-based; settings: Vero 76
How it was run: (§2)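 Vero 76 monolayers (2×10^5 cells/well, overnight) infected to give 50–100 PFU/well. Unadsorbed virus removed, then DMEM with 1% FCS, 0.75% methylcellulose and serial compound dilutions added. Incubated at 37 °C for 3 days (CVB-2, HSV-1) or 5 days (RSV). Fixed and stained with 50% ethanol/0.8% crystal violet in PBS; plaques counted.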

[5] = tested on: Poliovirus 1; test: Antiviral activity against Poliovirus type 1 Sabin infected in african green monkey Vero76 cells after 2 days by plaque reduction assay; type: functional, cell-based; settings: Vero 76
[6] = tested on: Respiratory syncytial virus; test: Antiviral activity against Respiratory syncytial virus infected in african green monkey Vero76 cells after 5 days by plaque reduction assay; type: functional, organism-based; settings: Vero 76; how it was run: as §2
[7] = tested on: Vesicular stomatitis virus; test: Antiviral activity against Vesicular stomatitis virus infected in african green monkey Vero76 cells after 2 days by plaque reduction assay; type: functional, organism-based; settings: Vero 76
[8] = tested on: Mammalian orthoreovirus 1; test: Antiviral activity against Reo virus type-1 infected in BHK-21 cells assessed as protection against virus induced cytopathogenicity after 3 to 4 days by MTT assay; type: functional, organism-based; how it was run: as §1
[9] = tested on: Human alphaherpesvirus 1; test: Antiviral activity against HSV1 infected in african green monkey Vero76 cells after 3 days by plaque reduction assay; type: functional, organism-based; settings: Vero 76; how it was run: as §2
[10] = tested on: Vaccinia virus; test: Antiviral activity against Vaccinia virus infected in african green monkey Vero76 cells after 3 days by plaque reduction assay; type: functional, organism-based; settings: Orthopoxvirus vaccinia; Vero 76
[11] = Cytotoxicity against human MT4 cells assessed as reduction of cell viability after 96 hrs by MTT assay; type: cell-based
How it was run: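 Exponentially growing, mock-infected MT-4 cells were seeded at 1×10^5 cells mL-1 in RPMI-1640 with 10% FCS and penicillin/streptomycin, with serial compound dilutions. Incubated 96 h at 37 °C, 5% CO2, then viability read by MTT. CC50 is the concentration reducing viability by 50%.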

[12] = tested on: Mus musculus; test: Acute toxicity in ip dosed Swiss albino mouse assessed as mortality within 48 hrs; type: organism-based; settings: in vivo
How it was run: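 Male Albino Swiss mice (18–30 g) received compound i.p. as a suspension in 0.5% aqueous methylcellulose, 10 mL kg-1. LD50 was calculated by the Litchfield–Wilcoxon method from mortality within 48 h.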

[13] = tested on: Mus musculus; test: Depression of spontaneous locomotor activity in Swiss albino mouse at 0.1 times LD50, ip dose measured for 30 mins; type: functional, organism-based
How it was run: (§3)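 Spontaneous locomotion of single male Albino Swiss mice recorded in photoresistor actometers for 30 min. Compound given i.p. at 0.05 or 0.1 LD50 as 0.5% methylcellulose suspension 60 min before test. Vehicle controls. Student's t-test.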

[14] = tested on: Mus musculus; test: Depression of spontaneous locomotor activity in Swiss albino mouse at 0.05 times LD50, ip dose measured for 30 mins; type: functional, organism-based; how it was run: as §3
[15] = tested on: Mus musculus; test: Effect on amphetamine-induced hyperactivity in Swiss albino mouse at 5 mg/kg, sc administered 30 mins before amphetamine challenge; type: functional, organism-based; parameters: dose 5 mg/kg
How it was run: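 Mice received compound i.p. (0.1 LD50, 0.5% methylcellulose suspension) 60 min before test. Amphetamine 5 mg kg-1 s.c. was given 30 min before test. Locomotion of single male Albino Swiss mice recorded in photoresistor actometers for 30 min. Vehicle controls. Student's t-test.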

[16] = tested on: Mus musculus; test: Antinociceptive activity in Swiss albino mouse assessed as protection against acetic acid-induced abdominal constriction at 200 mg/kg, ip measured for 10 mins by writhing test; type: functional, organism-based; parameters: dose 200 mg/kg; settings: Abdomen
[17] = tested on: Mus musculus; test: Effect on pentylenetetrazole-induced clonic seizures in Swiss albino mouse at 200 mg/kg, ip; type: functional, organism-based; parameters: dose 200 mg/kg
How it was run: (§4)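 Mice pretreated i.p. with compound (200 mg kg-1, 0.5% methylcellulose suspension, 60 min), then pentylenetetrazole 110 mg kg-1 s.c. Scored as number of mice with clonic seizures, tonic convulsions, and deaths. Chi-square test with Yates correction.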

[18] = tested on: Mus musculus; test: Effect on pentylenetetrazole-induced tonic convulsion in Swiss albino mouse at 200 mg/kg, ip; type: functional, organism-based; parameters: dose 200 mg/kg; how it was run: as §4
[19] = tested on: Mus musculus; test: Effect on motor coordination in Swiss albino mouse at 200 mg/kg, ip by chimney test; type: ADME, organism-based; parameters: dose 200 mg/kg, route intraperitoneal; settings: in vivo
[20] = tested on: Mus musculus; test: Effect on motor coordination in Swiss albino mouse at 200 mg/kg, ip by rotarod test; type: ADME, organism-based; parameters: dose 200 mg/kg, route intraperitoneal; settings: in vivo
[21] = organism: Mus musculus; test: Decrease in body temperature in normothermic Swiss albino mouse within 30 to 90 mins; type: ADME, organism-based; settings: in vivo
[22] = organism: Mus musculus; test: Decrease in body temperature in normothermic Swiss albino mouse within 60 to 120 mins; type: ADME, organism-based; settings: in vivo
[23] = tested on: Mus musculus; test: Decrease in 5-hydroxytryptophan-induced head twitch in Swiss albino mouse at 200 mg/kg, ip measured for 6 two mins interval; type: functional, organism-based; parameters: dose 200 mg/kg

SMILES | EC50 [1] [µM] | Activity [2] | Activity [3] | Activity [4] | Activity [5] | Activity [6] | Activity [7] | Activity [8] | Activity [9] | Activity [10] | CC50 at 96 h [11] [µM] | other results
CC(C)C12C=CC(C)(CC1)C1C(=O)N(N3CCCCS/C3=N\c3ccc(I)cc3)C(=O)C12 (stereo unspecified) | > 59 | inactive | inactive | inactive | inactive | inactive | inactive | inactive | inactive | inactive | 59 | 
CC(C)C12C=CC(C)(CC1)C1C(=O)N(NC(=S)Nc3ccc(I)cc3)C(=O)C12 (stereo unspecified) | > 100 | inactive | inactive | inactive | inactive | inactive | inactive | inactive | inactive | inactive | > 100 | 
CC(C)C12C=CC(C)(CC1)C1C(=O)N(N3CCCCS/C3=N\c3ccc(Cl)c(Cl)c3)C(=O)C12 (stereo unspecified) | > 100 | inactive | inactive | inactive | inactive | inactive | inactive | inactive | inactive | inactive | > 100 | Activity [12]: Active; Activity [13]: Active; Activity [14]: inactive; Activity [15]: inactive; Activity [16]: inactive; Activity [17]: inactive; Activity [18]: inactive; Activity [19]: Non-toxic; Activity [20]: Non-toxic; Activity [21]: Toxic; Activity [22]: Toxic; Activity [23]: Active
CC1=CC2C(C(C)C)CC1C1C(=O)N(N3CCCCS/C3=N\c3ccc(C)cc3)C(=O)C21 (stereo unspecified) |  | inactive | inactive | inactive | inactive | inactive | inactive | inactive | inactive | inactive |  | Activity [12]: Active; Activity [13]: Active; Activity [14]: inactive; Activity [15]: inactive; Activity [16]: inactive; Activity [17]: inactive; Activity [18]: inactive; Activity [19]: Non-toxic; Activity [20]: Non-toxic; Activity [21]: Toxic; Activity [22]: Toxic; Activity [23]: inactive
CC1=CC2C(C(C)C)CC1C1C(=O)N(N3CCCCS/C3=N\Cc3ccccc3)C(=O)C21 (stereo unspecified) | > 47 | inactive | inactive | inactive | inactive | inactive | inactive | inactive | inactive | inactive | 47 | 
CC1=CC2C(C(C)C)CC1C1C(=O)N(N3CCCCS/C3=N\c3ccc(I)cc3)C(=O)C21 (stereo unspecified) | > 22 | inactive | inactive | inactive | inactive | inactive | inactive | inactive | inactive | inactive | 22 | 
CC1=CC2C(C(C)C)CC1C1C(=O)N(N3CCCCS/C3=N\c3ccc(Cl)c(Cl)c3)C(=O)C21 (stereo unspecified) | > 100 | inactive | inactive | inactive | inactive | inactive | inactive | inactive | inactive | inactive | 100 | 
CC(C)C12C=CC(C)(CC1)C1C(=O)N(N3CCCCS/C3=N\c3ccc(Cl)cc3)C(=O)C12 (stereo unspecified) | > 32 | inactive | inactive | inactive | inactive | inactive | inactive | inactive | inactive | inactive | 32 | 
CC1=CC2C(C(C)C)CC1C1C(=O)N(NC(=S)NCc3ccccc3)C(=O)C21 (stereo unspecified) | 30 |  |  | inactive | inactive | inactive | inactive | inactive | inactive | inactive | 54 | EC50 [2]: 41 µM; EC50 ([3]; Bovine viral diarrhea virus isolates and strains): 52 µM
